Data published in ChEMBL document CHEMBL5104224, “Alkyltriphenylphosphonium turns naphthoquinoneimidazoles into potent membrane depolarizers against mycobacteria” (RSC Med Chem, 2022).

Tests used:
[1] = Aqueous solubility of compound at pH 7.4 measured after 24 hrs; type: physicochemical; conditions: buffer
In short: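 Stock in DMSO diluted to 100 μM in Universal buffer pH 7.4 with 1% DMSO. Agitated on filter plates for 24 h at 25°C, then filtered and the filtrate diluted with acetonitrile. Concentration read by UV absorbance against calibration curves made in buffer/acetonitrile 80:20. At least 3 occasions, using different stocks.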

[2] = Selectivity index, ratio of IC50 for cytotoxicity against African green monkey Vero E6 cells to MIC50 for antimycobacterial activity against Mycobacterium bovis BCG ATCC 35734; type: toxicity, cell-based, Vero C1008; conditions: read-out: Selectivity Index
[3] = Selectivity index, ratio of IC50 for cytotoxicity against African green monkey Vero E6 cells to MIC50 for antimycobacterial activity against Mycobacterium tuberculosis H37Rv ATCC 27294; type: toxicity, cell-based, Vero C1008; conditions: read-out: Selectivity Index
In short: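 SI is the ratio of a Vero E6 IC50 to an H37Rv MIC50. Vero E6 cells in DMEM + 10% heat-inactivated FBS, 1% penicillin; 30,000 cells/well, 24 h adherence, then compound for 48 h (0.5% DMSO), 37°C, 5% CO2. MTS read at 490 nm after 3 h; IC50 from sigmoidal viability fit, ≥3 determinations. MIC50 by broth dilution: 50% growth inhibition versus drug-free control.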

| SMILES | solubility at 24 h [1] | selectivity ratio [2] | selectivity ratio [3] |
| --- | --- | --- | --- |
| CCCCCCCCn1c2c([n+](CCCC)c1C)C(=O)c1ccccc1C2=O.[Br-] | 118 µM | – | – |
| CCCCn1c2c([n+](C3CCC4(CCCCC4)CC3)c1C)C(=O)c1ccccc1C2=O.[Br-] | 118 µM | – | – |
| Cc1nc2c(n1CCCCCCCCCCC[P+](c1ccccc1)(c1ccccc1)c1ccccc1)C(=O)c1ccccc1C2=O | – | 11 | 5 |
| Cc1nc2c(n1CCCCCCCCC[P+](c1ccccc1)(c1ccccc1)c1ccccc1)C(=O)c1ccccc1C2=O | – | 21 | 34 |
| Cc1nc2c(n1CCCCCCCCCCC[P+](C1CCCCC1)(C1CCCCC1)C1CCCCC1)C(=O)c1ccccc1C2=O | – | 7 | – |
